These results are taken from paper PMC5327638 (Theranostics, 2017).

Series [1] relates to MDAMB231 X4 tumor-bearing Balb/c nude mice. The series is described as follows: Biodistribution by radiodetection. As to conditions: 24 h after i.v. 50 μg (10 MBq), ^111In. It is filed as in vivo, mouse. Put shortly: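 Tracer was labelled with 111In alone or with 111In plus 165Ho, and 50 μg (10 MBq) was given i.v.; some mice had SPECT at 24 h first. Mice were killed at 24 h, and tissues were excised and weighed; dual-label samples were halved before weighing. Gamma counting used 245 keV for 60 s. cpm were converted to MBq, corrected for decay and counting efficiency. %ID/g = (MBq in tissue/injected dose ×100%)/tissue weight.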

Series [2] shares this test system. Briefly: In vivo SPECT imaging in tumor-bearing mice. Details: species or system mouse. As to conditions: i.v., 50 μg, 10 MBq; 24 hrs post-injection; n=5.
The target in series [3] is chemokine receptor 4 (CXCR4), MDAMB231 X4 cells (Homo sapiens, UniProt P61073). The series is described as follows: Fluorescence flow cytometry saturation binding. Put shortly: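 Trypsinised cells (300000 per aliquot) were exposed to tracer at 0–1000 nM in 0.1% BSA/PBS for 1 hr at 4 °C, washed three times and resuspended. Flow cytometry used a 635 nm laser with a […] filter. Mean fluorescence counts gave saturation curves. Triplicates, total n=6.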
Chain of chemokine receptor 4 (CXCR4), MDAMB231 X4 cells (P61073 whole entry): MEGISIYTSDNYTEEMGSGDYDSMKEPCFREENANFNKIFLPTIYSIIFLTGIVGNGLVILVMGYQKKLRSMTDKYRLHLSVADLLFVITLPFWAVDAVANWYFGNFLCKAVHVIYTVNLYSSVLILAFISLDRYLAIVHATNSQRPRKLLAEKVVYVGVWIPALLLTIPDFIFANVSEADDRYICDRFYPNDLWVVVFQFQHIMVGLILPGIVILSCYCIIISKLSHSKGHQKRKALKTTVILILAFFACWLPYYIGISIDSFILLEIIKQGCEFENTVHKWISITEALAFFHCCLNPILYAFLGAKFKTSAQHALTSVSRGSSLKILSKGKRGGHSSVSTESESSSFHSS

As for `CC(=O)N[C@@H](CCCNC(=N)N)C(=O)N[C@@H](CCCNC(=N)N)C(=O)N[C@@H](Cc1ccc2ccccc2c1)C(=O)N[C@H]1CSSC[C@@H](C(=O)N[C@@H](CCCNC(=N)N)C(N)=O)NC(=O)[C@H](CCCNC(N)=O)NC(=O)[C@H](CCCNC(=N)N)NC(=O)[C@H](Cc2ccc(O)cc2)NC(=O)[C@@H]2CCCN2C(=O)[C@@H](CCCCNC(=O)CCCNC(=O)[C@H](CCCCNC(=O)CCCCCN2C(=CC=CC=CC3=[N+](CCCCS(=O)(=O)O)c4ccc(S(=O)(=O)[O-])cc4C3(C)C)C(C)(C)c3cc(S(=O)(=O)O)ccc32)NC(=O)CN(CCN(CC(=O)O)CC(=O)O)CCN(CC(=O)O)CC(=O)O)NC(=O)[C@H](CCCNC(=N)N)NC(=O)[C@H](CCCNC(N)=O)NC(=O)[C@H](Cc2ccc(O)cc2)NC1=O` (single isomer, unassigned) [^111In(^165Ho)-hybrid-Cy5-Ac-TZ14011, metal not drawn], the “tumor to muscle ratio (T/M), radiodetection” value in series [1] (n=3-5) was 4.38 ± 1.51.

Take `CC(=O)N[C@@H](CCCNC(=N)N)C(=O)N[C@@H](CCCNC(=N)N)C(=O)N[C@@H](Cc1ccc2ccccc2c1)C(=O)N[C@H]1CSSC[C@@H](C(=O)N[C@@H](CCCNC(=N)N)C(N)=O)NC(=O)[C@H](CCCNC(N)=O)NC(=O)[C@H](CCCNC(=N)N)NC(=O)[C@H](Cc2ccc(O)cc2)NC(=O)[C@@H]2CCCN2C(=O)[C@@H](CCCCNC(=O)CCCNC(=O)[C@H](CCCCNC(=O)CCCCCN2C(=CC=CC=CC3=[N+](CCCCS(=O)(=O)O)c4ccc(S(=O)(=O)[O-])cc4C3(C)C)C(C)(C)c3cc(S(=O)(=O)O)ccc32)NC(=O)CN(CCN(CC(=O)O)CC(=O)O)CCN(CC(=O)O)CC(=O)O)NC(=O)[C@H](CCCNC(=N)N)NC(=O)[C@H](CCCNC(N)=O)NC(=O)[C@H](Cc2ccc(O)cc2)NC1=O` (single isomer, unassigned) [^111In-hybrid-Cy5-Ac-TZ14011, metal not drawn]: the “uptake on SPECT images” value in series [2] is “high uptake in the liver and kidneys as well as in the tumor”. Besides, in series [1], the “uptake in tumor exceeding uptake in muscle, factor” value was 6.

As a reminder, the Kd is the equilibrium constant for the complex coming apart. `CC(=O)N[C@@H](CCCNC(=N)N)C(=O)N[C@@H](CCCNC(=N)N)C(=O)N[C@@H](Cc1ccc2ccccc2c1)C(=O)N[C@H]1CSSC[C@@H](C(=O)N[C@@H](CCCNC(=N)N)C(N)=O)NC(=O)[C@H](CCCNC(N)=O)NC(=O)[C@H](CCCNC(=N)N)NC(=O)[C@H](Cc2ccc(O)cc2)NC(=O)[C@@H]2CCCN2C(=O)[C@@H](CCCCNC(=O)CCCNC(=O)[C@H](CCCCNC(=O)CCCCCN2C(=CC=CC=CC3=[N+](CCCCS(=O)(=O)O)c4ccc(S(=O)(=O)[O-])cc4C3(C)C)C(C)(C)c3cc(S(=O)(=O)O)ccc32)NC(=O)CN(CCN(CC(=O)O)CC(=O)O)CCN(CC(=O)O)CC(=O)O)NC(=O)[C@H](CCCNC(=N)N)NC(=O)[C@H](CCCNC(N)=O)NC(=O)[C@H](Cc2ccc(O)cc2)NC1=O` (single isomer, unassigned) [hybrid-Cy5-Ac-TZ14011] registered a Kd in series [3] of 245 ± 65 nM. The “maximum signal intensity, flow cytometry” value in series [3] (Cy5, saturation binding, n=6) was found to be 1100 fluorescence counts.
